Data from article PMC2718129 (Molecular cancer therapeutics, 2009).
Several values for one entry are separate records, joined by “and”; a condition that tells them apart may be missing. Equal values may be shown once. Read-outs that look alike come from different tables or passages of the source.

Legend:
p110γ = p110γ (Homo sapiens, UniProt P48736); experiment: Phosphatidylinositide 3-kinase scintillation proximity assay, p110γ; type: biochemical; conditions: read-out: IC50 against p110γ; 1 μmol/L ATP
[1] = system: phosphorylation of GSK3β Ser9 in U87MG cells; experiment: Electrochemiluminescent immunoassay; type: cell-based, human
In short: (§1)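 U87MG cells were seeded at 8 × 10^4 cells/mL and treated 48 h later for 2 or 8 h with 5 to 500 nmol/L inhibitor. Cells were lysed and freeze-thawed once at -80°C, and lysate went directly onto Meso Scale multiplex phospho/total plates with overnight sample incubation before secondary antibody. One well from each of three independent plates was read. IC50 is given as mean ±SD.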

[2] = system: panel of human cancer cell lines and human umbilical vein endothelial cells; experiment: Antiproliferative GI50 assay, cell line panel; type: cell-based; conditions: 96 hours continuous exposure
In short: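 Tumor lines were grown in DMEM with 2 mmol/L glutamine, antibiotics and 10% FBS at 37°C in 5% CO2, and read by Alamar Blue or sulforhodamine B. Pooled HUVEC were used at passages 3 to 8 and read by an alkaline phosphatase assay. Exposure was continuous for 96 h. GI50 is the mean of three independent determinations.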

[3] = Pharmacokinetics of PI-540 and PI-620 in BALB/c mice; type: in vivo; conditions: for volume of distribution: female BALB/c mice, 10 mg/kg i.v.; for plasma clearance / oral bioavailability / terminal half-life in plasma / terminal half-life in tissues / spleen to plasma ratio: mice; for plasma clearance / terminal half-life in plasma / terminal half-life in tissues / spleen to plasma ratio: 10 mg/kg; for oral bioavailability: 10 mg/kg i.v. and p.o.; for terminal half-life in plasma / terminal half-life in tissues: after i.v. administration; for spleen to plasma ratio: following i.v. dosing
[4] = system: U87MG human glioblastoma xenografts; experiment: U87MG glioblastoma xenograft efficacy study; type: in vivo, athymic mice; conditions: for T/C (final tumor weights) / tumor growth inhibition: U87MG xenografts; for tolerability of doses: i.p. dosing for 14 days
[5] = system: AKT phosphorylation (Ser473, Thr308) in U87MG tumor xenografts; experiment: Pharmacodynamic AKT phosphorylation in U87MG xenografts; type: in vivo, athymic mice
[6] = system: phosphorylation of GSK3β in U87MG tumor xenografts; experiment: Pharmacodynamic GSK3β phosphorylation in U87MG xenografts; type: in vivo, athymic mice; conditions: 50 mg/kg b.i.d or 100 mg/kg u.i.d i.p. for 4 days
LoVo cells = experiment: Antiproliferative GI50 assay, LoVo; type: cell-based; conditions: Homo sapiens, 96 h, read-out: antiproliferative GI50
In short: (§2)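 Cells grown in DMEM with 2 mmol/L glutamine, penicillin/streptomycin and 10% FBS at 37°C in 5% CO2, and mycoplasma-negative by PCR. Continuous 96 h exposure to test compound. Proliferation was read by Alamar Blue or sulforhodamine B, and GI50 was taken as the concentration giving 50% inhibition of proliferation.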

SNUC2B cells = experiment: Antiproliferative GI50 assay, SNUC2B; type: cell-based; conditions: Homo sapiens, SNU-C2B, 96 h, read-out: antiproliferative GI50
In short: as §2

HCT116 cells = experiment: Antiproliferative GI50 assay, HCT116; type: cell-based; conditions: Homo sapiens, HCT-116, 96 h, read-out: antiproliferative GI50
In short: as §2

[7] = system: IGROV-1 human ovarian cancer xenografts; experiment: IGROV-1 ovarian cancer xenograft efficacy study; type: in vivo, athymic mice; conditions: IGROV-1 xenografts
[8] = system: poly(ADP-ribose) polymerase cleavage in U87MG xenografts; experiment: PARP cleavage in U87MG xenografts; type: in vivo, athymic mice; conditions: 4 hours after oral dosing with 25 to 150 mg/kg
[9] = mice, 10 mg/kg; cited from earlier work
[10] = system: forkhead transcription factor translocation; conditions: read-out: 50% inhibition of forkhead transcription factor translocation; previously reported; cited from earlier work
[11] = system: U87MG human glioblastoma xenografts; conditions: PTEN-null U87MG glioblastoma xenografts; cited from earlier work
[12] = system: AKT phosphorylation (Ser473, Thr308) in U87MG tumor xenografts; conditions: for a short time; cited from earlier work
[13] = system: phosphorylation of AKT (Thr308, Ser473) in U87MG cells; experiment: Electrochemiluminescent immunoassay; type: cell-based, human; conditions: 2 or 8 h
In short: as §1

[14] = system: phosphorylation of p70S6K Thr421/Ser424 in U87MG cells; experiment: Electrochemiluminescent immunoassay; type: cell-based, human; conditions: at 2 hours and, more potently, at 8 hours
In short: as §1

[15] = system: phosphorylation of S6 ribosomal protein Ser235/Ser236 in U87MG cells; experiment: Electrochemiluminescent immunoassay; type: cell-based, human; conditions: at 2 hours and, more potently, at 8 hours
In short: as §1

[16] = 50 mg/kg b.i.d. i.p. for 14 days, 50 mg/kg
[17] = 50 mg/kg b.i.d or 100 mg/kg u.i.d i.p. for 4 days, at 1 hour
[18] = 25 mg/kg b.i.d i.p. for 14 days, 25 mg/kg
[19] = 50 mg/kg u.i.d i.p. for 14 days
[20] = 25 mg/kg daily p.o. for 19 days
[21] = 25 mg/kg oral daily for 13 days

Sequence of p110γ (P48736 whole entry, species assumed): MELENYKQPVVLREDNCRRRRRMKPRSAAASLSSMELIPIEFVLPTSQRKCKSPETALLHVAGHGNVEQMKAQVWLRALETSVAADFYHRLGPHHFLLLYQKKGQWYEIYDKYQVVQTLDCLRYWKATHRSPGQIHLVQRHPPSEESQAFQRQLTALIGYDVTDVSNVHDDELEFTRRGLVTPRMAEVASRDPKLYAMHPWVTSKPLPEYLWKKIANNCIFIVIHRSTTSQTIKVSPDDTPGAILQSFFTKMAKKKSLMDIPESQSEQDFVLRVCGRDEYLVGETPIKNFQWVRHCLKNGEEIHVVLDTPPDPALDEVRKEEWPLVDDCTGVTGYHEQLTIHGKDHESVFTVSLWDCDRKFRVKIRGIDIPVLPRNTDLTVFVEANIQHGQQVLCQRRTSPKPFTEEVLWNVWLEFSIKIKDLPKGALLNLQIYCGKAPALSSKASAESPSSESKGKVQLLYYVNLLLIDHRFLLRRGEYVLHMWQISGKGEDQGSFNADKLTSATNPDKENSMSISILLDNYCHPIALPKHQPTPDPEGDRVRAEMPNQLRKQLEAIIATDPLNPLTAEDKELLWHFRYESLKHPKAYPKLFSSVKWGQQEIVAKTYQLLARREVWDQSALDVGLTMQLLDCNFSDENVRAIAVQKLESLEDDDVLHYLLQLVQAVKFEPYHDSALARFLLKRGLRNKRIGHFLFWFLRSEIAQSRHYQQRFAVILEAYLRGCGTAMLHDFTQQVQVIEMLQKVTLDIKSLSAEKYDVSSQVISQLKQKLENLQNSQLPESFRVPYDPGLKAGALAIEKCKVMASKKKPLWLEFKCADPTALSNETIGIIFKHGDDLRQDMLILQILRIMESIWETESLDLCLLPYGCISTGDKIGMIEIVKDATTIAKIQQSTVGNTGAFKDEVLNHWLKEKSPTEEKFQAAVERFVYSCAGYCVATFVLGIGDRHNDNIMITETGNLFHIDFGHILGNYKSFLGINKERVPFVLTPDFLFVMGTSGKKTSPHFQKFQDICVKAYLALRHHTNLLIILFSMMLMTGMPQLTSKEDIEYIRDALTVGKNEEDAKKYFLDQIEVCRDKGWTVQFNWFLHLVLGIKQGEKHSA

With `CN1CCN(Cc2cc3nc(-c4cccc(O)c4)nc(N4CCOCC4)c3s2)CC1` [PI-540] the IC50 (p110γ) was greater than 300 nM, the “fold less potent in inhibiting phosphorylation of GSK3β Ser9 compared with phosphorylation of AKT” value [1] was 10 fold and the “growth inhibition potency in each cell line of the panel” value [2] was “submicromolar”. The volume of distribution [3] was 300 mL, the plasma clearance [3] was “high” and the oral bioavailability [3] was less than 10%. The “terminal half-life in plasma” value [3] was 0.24 h, the “terminal half-life in tissues” value [3] was 7.6 h and the “spleen to plasma ratio” value [3] was 31. The “T/C (final tumor weights)” value [4, 16] was 34% and 33.9%, the tumor growth inhibition [4, 16] was 66% and 66.1% and the tolerability of doses ([4]; athymic mice) was “very well tolerated”. For the same compound, the “inhibition of phosphorylation on AKT Ser473 in tumor” value [5, 17] was greater than 50%, the “inhibition of phosphorylation on AKT Thr308 in tumor” value [5, 17] was greater than 50% and the “inhibition of phosphorylation of GSK3β in tumor” value [6] was “no detectable inhibition”.

In the case of `OCCN1CCN(Cc2cc3nc(-c4cccc(O)c4)nc(N4CCOCC4)c3s2)CC1` [PI-620], the IC50 (p110γ) is reported as greater than 300 nM, the “growth inhibition potency in each cell line of the panel” value [2] is reported as “submicromolar” and the volume of distribution [3] is reported as 206 mL. For the same compound, the plasma clearance [3] was “high”, the oral bioavailability [3] was less than 10% and the “terminal half-life in plasma” value [3] was 0.9 h. The “terminal half-life in tissues” value [3] was 4.3 h, the “spleen to plasma ratio” value [3] was 13.9 and the “T/C (final tumor weights)” value [4, 18] was 27% and 26.7%. For the same compound, the tumor growth inhibition [4, 18] was 73% and 73.3%, the “T/C (final tumor weights)” value [4, 19] was 44.8% and the tumor growth inhibition [4, 19] was 55.2%. For the same compound, the tolerability of doses ([4]; athymic mice) was “very well tolerated”.

`CS(=O)(=O)N1CCN(Cc2cc3nc(-c4cccc5[nH]ncc45)nc(N4CCOCC4)c3s2)CC1` [GDC-0941, 2-(1H-Indazol-4)-6-(4-methanesulfonyl-piperazin-1-ylmethyl)-4-morpholin-4-yl-thieno[3,2-d]pyrimidine] gave a GI50 (LoVo cells) of 180 nM, a GI50 (SNUC2B cells) of 1630 nM and a GI50 (HCT116 cells) of 905 nM. The “T/C (final tumor weights)” value [4, 20] was 23.4%, the tumor growth inhibition [4, 20] was 76.6% and the “T/C (final tumor weights)” value ([4]; 150 mg/kg daily p.o. for 19 days) was 2.3%. The tumor growth inhibition ([4]; 150 mg/kg daily p.o. for 19 days, 150 mg/kg) was 98% and 97.7%, the tolerability of therapy ([4]; athymic mice, 25 to 150 mg/kg daily p.o. for 19 days, all groups gained weight at similar rates to controls) was “well tolerated” and the T/C [7, 21] was 50.5%. The tumor growth inhibition [7, 21] was 49.5%, the T/C ([7]; 150 mg/kg oral daily for 13 days) was 19.7% and the tumor growth inhibition ([7]; 150 mg/kg oral daily for 13 days, 150 mg/kg) was 80% and 80.3%. The “levels of activated AKT Ser473 in tumor” value ([5]; 150 mg/kg daily p.o. for 19 days, 4 hours after the last dose) was “undetectable”, the “duration of maintained inhibition of AKT Ser473 phosphorylation in tumor” value ([5]; oral dosing) was greater than 8 h and the “poly(ADP-ribose) polymerase cleavage in tumor samples” value [8] was “clear increase”. The oral bioavailability [9] was 78%.

For `Oc1cccc(-c2nc(N3CCOCC3)c3oc4ncccc4c3n2)c1` [PI-103], the GI50 (LoVo cells) is given as 22 nM, the GI50 (SNUC2B cells) is given as 827 nM and the IC50 [10] is given as 30 nM. The “growth inhibition in xenografts” value [11] was greater than 50% and the “inhibition of phosphorylation of AKT Ser473 in tumor” value [12] was no more than 50%.

In the case of `CO[C@H]1C[C@@H]2CC[C@@H](C)[C@@](O)(O2)C(=O)C(=O)N2CCCC[C@H]2C(=O)O[C@H]([C@H](C)C[C@@H]2CC[C@@H](O)[C@H](OC)C2)CC(=O)[C@H](C)/C=C(\C)[C@@H](O)[C@@H](OC)C(=O)[C@H](C)C[C@H](C)/C=C/C=C/C=C/1C` [Rapamycin], the “effect on phosphorylation of AKT” value [13] is reported as “did not affect”, the “effect on phosphorylation of GSK3β” value ([1]; 2 or 8 h) is reported as “did not affect” and the “effect on phosphorylation of p70S6K” value [14] is reported as “inhibited”. For the same compound, the “effect on phosphorylation of S6 ribosomal protein” value [15] was “inhibited”.
